Results taken from ChEMBL document CHEMBL1123083, “Synthesis and antiherpetic activity of (S)-, (R)-, and (+/-)-9-[(2,3-dihydroxy-1-propoxy)methyl]guanine, linear isomers of 2'-nor-2'-deoxyguanosine” (J Med Chem, 1985).
In brackets after ≈: the same amount, converted by molar mass.

How the values were obtained:
[1] = test system: Human alphaherpesvirus 1; assay: Efficacy was evaluated against Oraficial HSV-1 infection in mice with lesions administered orally at a dose 50 mg/kg per day.; format: ADME, organism-based; set-up: route oral; conditions: mouse, in vivo, po
Method in brief: (§1)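 HSV-1 strain S inoculated in the orofacial area of mice as previously described. Half-daily doses given by gavage 8 h apart, starting 3 h after infection, for 7 days. On day 7 after infection, mice with lesions per group and average lesion score were recorded (95% confidence interval). Significance was judged against placebo-treated infected mice (p < 0.05).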

[2] = test system: Human alphaherpesvirus 1; assay: Efficacy was evaluated against Oraficial HSV-1 infection in mice with lesions administered orally at a dose 50 mg/kg per day; Total mice tested 10; format: organism-based; set-up: route oral; conditions: mouse, in vivo, po; method in brief: as §1
[3] = test system: Human alphaherpesvirus 1; assay: Efficacy was evaluated against Systemic HSV-1 infection in mice at a daily dose of 3.1 mg/kg administered orally; Total mice tested 10; format: ADME, organism-based; set-up: dose 3.1 mg/kg; conditions: mouse, in vivo, po
Method in brief: (§2)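 Mixed-sex ICR/Ha mice (10–20 g) were infected intraperitoneally with 50–100 LD50 of HSV-1 Schooler. Oral dosing of 0.1 mL twice daily for 7 days began immediately after infection. Groups were of about 10 mice. Deaths were recorded daily for 15 days, giving survivors/total and mean survival time with 95% CI. Significance was judged against placebo-treated infected mice using transformed survival times.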

[4] = test system: Human alphaherpesvirus 1; assay: Efficacy was evaluated against Systemic HSV-1 infection in mice at a daily dose of 12.5 mg/kg administered orally; Total mice tested 10; format: ADME, organism-based; set-up: dose 12.5 mg/kg; conditions: mouse, in vivo, po; method in brief: as §2
[5] = test system: Human betaherpesvirus 5; assay: In vitro anti viral activity tested against HCMV(AD169) virus on MRC-5 cell monolayers; 20-25; format: functional; conditions: Human betaherpesvirus 5, MRC5; read-out: ED50 (the source's name)
Method in brief: (§3)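 MRC-5 monolayers were infected with HCMV AD169 for 1 h at 37 °C. Compound diluted in maintenance medium was then added and incubation continued for 7 days at 37 °C. Monolayers were stained and plaques counted. ED50 is the concentration reducing plaque number by 50%.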

[6] = test system: Human alphaherpesvirus 1; assay: Efficacy was evaluated against Oraficial HSV-1 infection in mice with lesions administered orally at a dose 12.5 mg/kg per day; Total mice tested 10; format: organism-based; set-up: route oral; conditions: mouse, in vivo, po; method in brief: as §1
[7] = test system: Human alphaherpesvirus 1; assay: In vitro anti viral activity tested against HSV-1(Schooler) virus on Rabbit kidney cell cultures; 1-3; format: functional; conditions: Human alphaherpesvirus 1, kidney; read-out: ED50 (the source's name)
Method in brief: (§4)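 Confluent primary rabbit kidney monolayers were preincubated with serial drug dilutions in EMEM with 2% fetal calf serum and neomycin. They were then challenged with about 10 TCID50 of HSV-1 Schooler and incubated at 37 °C. Cytopathology was scored on day 5.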

[8] = test system: Human alphaherpesvirus 1; assay: Evaluated for DNA polymerase inhibition activity against herpes simplex virus-1 (HSV-1); format: functional
Method in brief: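 Step II mixture supplied the phosphorylated test material. Step I: compound with HSV-1 thymidine kinase, 4 h, 37 °C. Step II: then HSV-1-infected HeLa crude extract plus GMP kinase, overnight, 30 °C. A 20 μL sample went to a 1 h, 37 °C DNA polymerase assay at pH 8 with activated salmon sperm DNA, 0.05 mM each dNTP ([³H]dTTP) and infected HeLa extract. (NH₄)₂SO₄ 0.1 M was present for the viral enzyme and omitted for the cellular polymerases. Read-out: TCA-precipitable radioactivity.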

[9] = test system: Human alphaherpesvirus 1; assay: Efficacy was evaluated against Systemic HSV-1 infection in mice at a daily dose of 50 mg/kg administered orally; Total mice tested 10; format: organism-based; set-up: dose 50 mg/kg; conditions: mouse, in vivo, po; method in brief: as §2
[10] = test system: Human alphaherpesvirus 2; assay: In vitro anti viral activity tested against HSV-2(Curtis) virus on Rabbit kidney cell cultures; 1-3; format: functional; conditions: Human alphaherpesvirus 2, kidney; read-out: ED50 (the source's name)
Method in brief: as §4, with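 “Schooler or HSV-2 Curtis” for “Schooler”, “5. ED50 is the concentration preventing cytopathology in half of the infected cultures.” for “5.”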

[11] = test system: DNA polymerase (Homo sapiens); assay: Evaluated for DNA polymerase inhibition activity against HeLa cells.
[12] = test system: Human alphaherpesvirus 1; assay: Efficacy was evaluated against Systemic HSV-1 infection in mice at a daily dose of 12.5 mg/kg administered orally.; format: ADME, organism-based; set-up: dose 12.5 mg/kg; conditions: mouse, in vivo, po; method in brief: as §2
[13] = test system: Human alphaherpesvirus 1; assay: Efficacy was evaluated against Systemic HSV-1 infection in mice at a daily dose of 3.1 mg/kg administered orally.; format: ADME, organism-based; set-up: dose 3.1 mg/kg; conditions: mouse, in vivo, po; method in brief: as §2
[14] = test system: Human alphaherpesvirus 1; assay: Efficacy was evaluated against Oraficial HSV-1 infection in mice with lesions administered orally at dose 3.1 mg/kg per day; Total mice tested 10; format: ADME, organism-based; set-up: route oral; conditions: mouse, in vivo, po; method in brief: as §1
[15] = test system: Human alphaherpesvirus 1; assay: Efficacy was evaluated against Oraficial HSV-1 infection in mice with lesions administered orally at a dose 3.1 mg/kg per day.; format: ADME, organism-based; set-up: route oral; conditions: mouse, in vivo, po; method in brief: as §1
[16] = test system: Human alphaherpesvirus 1; assay: Efficacy was evaluated against Systemic HSV-1 infection in mice at a daily dose of 50 mg/kg administered orally.; format: ADME, organism-based; set-up: dose 50 mg/kg; conditions: mouse, in vivo, po; method in brief: as §2
[17] = test system: Human alphaherpesvirus 1; assay: Efficacy was evaluated against Oraficial HSV-1 infection in mice with lesions administered orally at a dose 12.5 mg/kg per day.; format: ADME, organism-based; set-up: route oral; conditions: mouse, in vivo, po; method in brief: as §1
[18] = test system: Human alphaherpesvirus 2; assay: In vitro anti viral activity tested against HSV-2(Curtis) virus on Rabbit kidney cell cultures; 3-6; format: functional; conditions: Human alphaherpesvirus 2, kidney; read-out: ED50 (the source's name)
Method in brief: as §4, with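 “Schooler or HSV-2 Curtis” for “Schooler”, “5. ED50 is the concentration preventing cytopathology in half of the infected cultures.” for “5.”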

[19] = test system: Human alphaherpesvirus 3; assay: In vitro anti viral activity tested against VZV(KMcC) virus on MRC-5 cell monolayers; 1-2; format: functional; conditions: Human alphaherpesvirus 3, MRC5; read-out: ED50 (the source's name)
[20] = test system: Mus musculus; assay: Efficacy was evaluated against Systemic HSV-1 infection in mice at a daily dose of 12.5 mg/kg administered subcutaneously.; format: ADME, organism-based; set-up: dose 12.5 mg/kg, route subcutaneous; conditions: in vivo, sc
Method in brief: (§5)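 ICR/Ha mice (10–20 g, mixed sex) were infected intraperitoneally with 50–100 LD50 of HSV-1 Schooler. Subcutaneous dosing of 0.1 mL twice daily for 4 days started immediately after infection. Groups were of about 10 mice. Survival was recorded daily for 15 days and reported as survivors/total and mean survival time (95% CI). Transformed survival times were compared with placebo-treated infected mice (p < 0.05).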

[21] = test system: Human alphaherpesvirus 1; assay: Efficacy was evaluated against Systemic HSV-1 infection in mice at a daily dose of 12.5 mg/kg administered subcutaneously; Tested mice 10; format: organism-based; set-up: dose 12.5 mg/kg, route subcutaneous; conditions: mouse, in vivo, sc; method in brief: as §5
[22] = test system: Human alphaherpesvirus 1; assay: Efficacy was evaluated against Systemic HSV-1 infection in mice at a daily dose of 3.1 mg/kg administered subcutaneously; Tested mice 10; format: ADME, organism-based; set-up: dose 3.1 mg/kg, route subcutaneous; conditions: mouse, in vivo, sc; method in brief: as §5
[23] = test system: Human alphaherpesvirus 1; assay: Efficacy was evaluated against Systemic HSV-1 infection in mice at a daily dose of 0.8 mg/kg administered subcutaneously; Tested mice 10; format: organism-based; set-up: dose 0.8 mg/kg, route subcutaneous; conditions: mouse, in vivo, sc; method in brief: as §5
[24] = test system: Human alphaherpesvirus 1; assay: Efficacy was evaluated against Systemic HSV-1 infection in mice at a daily dose of 0.8 mg/kg administered subcutaneously.; format: ADME, organism-based; set-up: dose 0.8 mg/kg, route subcutaneous; conditions: mouse, in vivo, sc; method in brief: as §5
[25] = test system: Human betaherpesvirus 5; assay: In vitro anti viral activity tested against HCMV(AD169) virus on MRC-5 cell monolayers; 0.4-1.6; format: functional; conditions: Human betaherpesvirus 5, MRC5; read-out: ED50 (the source's name); method in brief: as §3
[26] = test system: Human alphaherpesvirus 1; assay: Efficacy was evaluated against Systemic HSV-1 infection in mice at a daily dose of 3.1 mg/kg administered subcutaneously.; format: ADME, organism-based; set-up: dose 3.1 mg/kg, route subcutaneous; conditions: mouse, in vivo, sc; method in brief: as §5

Q: Which Average lesion score [1] does the source give for `Nc1nc2c(ncn2COCCO)c(=O)[nH]1` [ACYCLOVIR] here?
A: Its Average lesion score is 1.45.

Q: And the Mice with lesions [2]?
A: The Mice with lesions was 6.

Q: And the Survivors [3]?
A: Its Survivors is 0.

Q: What about the Survivors [4] of the same molecule?
A: The Survivors was 1.

Q: And the EC50 [5]?
A: The EC50 was 20 µg/mL (≈ 88.8 µM).

Q: And the Mice with lesions [6]?
A: The Mice with lesions was 8.

Q: And the EC50 [7]?
A: Its EC50 is 1 µg/mL (≈ 4.44 µM).

Q: What about the Inhibition [8] of the same molecule?
A: The Inhibition was 85%.

Q: What about the Survivors [9] of the same molecule?
A: The Survivors was 2.

Q: And the EC50 [10]?
A: The EC50 was 1 µg/mL (≈ 4.44 µM).

Q: And the Inhibition [11]?
A: Its Inhibition is 34%.

Q: What about the Average survival [12] of the same molecule?
A: Its Average survival is 7.6 days.

Q: And the Average survival [13]?
A: The Average survival was 6.5 days.

Q: What about the Mice with lesions [14] of the same molecule?
A: Its Mice with lesions is 10.

Q: And the Average lesion score [15]?
A: Its Average lesion score is 3.75.

Q: And the Average survival [16]?
A: Its Average survival is 8.7 days.

Q: And the Average lesion score [17]?
A: The Average lesion score was 2.95.

Q: With `Nc1nc2c(ncn2COC(CO)CO)c(=O)[nH]1` [GANCICLOVIR] as the molecule, how does the EC50 [18] read?
A: The EC50 was 3 µg/mL (≈ 11.8 µM).

Q: What about the EC50 [19] of the same molecule?
A: The EC50 was 1 µg/mL (≈ 3.92 µM).

Q: And the Average survival [20]?
A: Its Average survival is 14.6 days.

Q: What about the Survivors [21] of the same molecule?
A: Its Survivors is 7.

Q: What about the Survivors [22] of the same molecule?
A: The Survivors was 5.

Q: And the EC50 [7]?
A: Its EC50 is 1 µg/mL (≈ 3.92 µM).

Q: And the Inhibition [8]?
A: Its Inhibition is 55%.

Q: And the Survivors [23]?
A: The Survivors was 3.

Q: What about the Inhibition [11] of the same molecule?
A: Its Inhibition is 13%.

Q: And the Average survival [24]?
A: Its Average survival is 9.8 days.

Q: What about the EC50 [25] of the same molecule?
A: The EC50 was 0.4 µg/mL (≈ 1.57 µM).

Q: What about the Average survival [26] of the same molecule?
A: Its Average survival is 12.6 days.
